Structures are written as SMILES. Some results are limits rather than exact numbers.

Assay type in all cases: functional, cell-based
Test [1] deals with Metabotropic glutamate receptor 8 (Rattus norvegicus, UniProt P70579). Description: (§1) Activity at rat mGluR8 receptor measured as intracellular calcium concentration in HEK293 cells. The gist of the method: (§2)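 HEK293 cells were transfected with the indicated receptor, seeded on polyornithine-coated plates and cultured 24 h. Fluorescence (ex 485/em 525 nm) was read every 1.5 s for 60 s after compound addition. Agonism was scored versus basal signal. Dose–response curves were fitted; means of three experiments in triplicate.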
Background: A change in cytosolic calcium serves as a functional read-out for many receptors and channels.

The target in test [2] is Metabotropic glutamate receptor 2 (Rattus norvegicus, UniProt P31421). Description: Activity at rat mGluR2 receptor measured as intracellular calcium concentration in HEK293 cells. In short, it runs like this: as §2
Test [3] addresses Metabotropic glutamate receptor 4 (Rattus norvegicus, UniProt P31423). Description: (§3) Activity at rat mGluR4 receptor measured as intracellular calcium concentration in HEK293 cells. In short, it runs like this:
as §2

Test [4] deals with Metabotropic glutamate receptor 5 (Rattus norvegicus, UniProt P31424). Description: Activity at rat mGluR5 receptor measured as intracellular calcium concentration in HEK293 cells. The gist of the method: as §2
Test [5] addresses Metabotropic glutamate receptor 6 (Rattus norvegicus, UniProt P35349). Description: Activity at rat mGluR6 receptor measured as intracellular calcium concentration in HEK293 cells. The gist of the method: as §2
The target of test [6] is Metabotropic glutamate receptor 7 (Rattus norvegicus, UniProt P35400). Description: Activity at rat mGluR7 receptor measured as intracellular calcium concentration in HEK293 cells. In short, it runs like this:
as §2

In test [7] the target is Metabotropic glutamate receptor 1 (Rattus norvegicus, UniProt P23385). In words: Activity at rat mGluR1 receptor measured as intracellular calcium concentration in HEK293 cells. The gist of the method:
as §2

Test [8] deals with Metabotropic glutamate receptor 4 (Rattus norvegicus) (UniProt P31423). In words: Activity against rat mGluR4 receptor measured as intracellular calcium concentration in HEK293 cells at 450 uM. Conditions: filed as agonist.
Test [9] shares this target. In words: Activity at rat mGluR4 receptor measured as intracellular calcium concentration in HEK293 cells relative to glutamate.
For test [10], the target named is Metabotropic glutamate receptor 8 (Rattus norvegicus) (UniProt P70579). Described as §1. The conditions noted are these: filed as partial agonist. The gist of the method: as §2
For test [11], the target named is Metabotropic glutamate receptor 4 (Rattus norvegicus) (UniProt P31423). The description is as §3. The conditions noted are these: filed as agonist. In short, it runs like this:
as §2

The target in test [12] is Metabotropic glutamate receptor 8 (Rattus norvegicus) (UniProt P70579). Description: Activity at rat mGluR8 receptor measured as intracellular calcium concentration in HEK293 cells relative to glutamate.

Sequence of Metabotropic glutamate receptor 4 (Rattus norvegicus) (P31423 whole entry): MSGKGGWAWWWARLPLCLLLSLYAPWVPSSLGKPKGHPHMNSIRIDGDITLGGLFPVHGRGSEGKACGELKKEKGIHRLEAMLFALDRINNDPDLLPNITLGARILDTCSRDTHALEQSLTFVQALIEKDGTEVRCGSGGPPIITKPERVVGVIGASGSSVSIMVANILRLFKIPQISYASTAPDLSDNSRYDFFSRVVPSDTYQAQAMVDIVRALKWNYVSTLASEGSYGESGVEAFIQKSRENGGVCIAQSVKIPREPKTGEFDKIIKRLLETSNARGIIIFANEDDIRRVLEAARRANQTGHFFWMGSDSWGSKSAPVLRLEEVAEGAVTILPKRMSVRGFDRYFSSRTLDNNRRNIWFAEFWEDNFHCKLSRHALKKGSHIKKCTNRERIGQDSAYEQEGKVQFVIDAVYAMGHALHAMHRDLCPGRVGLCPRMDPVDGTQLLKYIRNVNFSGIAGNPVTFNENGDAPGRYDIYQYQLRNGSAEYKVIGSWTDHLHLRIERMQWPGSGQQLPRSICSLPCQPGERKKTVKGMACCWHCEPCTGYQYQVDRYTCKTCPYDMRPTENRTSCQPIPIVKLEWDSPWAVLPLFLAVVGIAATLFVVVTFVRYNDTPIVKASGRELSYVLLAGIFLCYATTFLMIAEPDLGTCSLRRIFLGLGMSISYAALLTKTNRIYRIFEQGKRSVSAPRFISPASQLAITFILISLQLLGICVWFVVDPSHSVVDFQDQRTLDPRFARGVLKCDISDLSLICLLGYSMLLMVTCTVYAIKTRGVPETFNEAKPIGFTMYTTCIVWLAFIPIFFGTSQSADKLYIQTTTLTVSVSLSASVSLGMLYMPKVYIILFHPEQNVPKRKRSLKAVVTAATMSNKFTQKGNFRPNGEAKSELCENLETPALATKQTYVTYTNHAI
Sequence of Metabotropic glutamate receptor 8 (P70579 whole entry): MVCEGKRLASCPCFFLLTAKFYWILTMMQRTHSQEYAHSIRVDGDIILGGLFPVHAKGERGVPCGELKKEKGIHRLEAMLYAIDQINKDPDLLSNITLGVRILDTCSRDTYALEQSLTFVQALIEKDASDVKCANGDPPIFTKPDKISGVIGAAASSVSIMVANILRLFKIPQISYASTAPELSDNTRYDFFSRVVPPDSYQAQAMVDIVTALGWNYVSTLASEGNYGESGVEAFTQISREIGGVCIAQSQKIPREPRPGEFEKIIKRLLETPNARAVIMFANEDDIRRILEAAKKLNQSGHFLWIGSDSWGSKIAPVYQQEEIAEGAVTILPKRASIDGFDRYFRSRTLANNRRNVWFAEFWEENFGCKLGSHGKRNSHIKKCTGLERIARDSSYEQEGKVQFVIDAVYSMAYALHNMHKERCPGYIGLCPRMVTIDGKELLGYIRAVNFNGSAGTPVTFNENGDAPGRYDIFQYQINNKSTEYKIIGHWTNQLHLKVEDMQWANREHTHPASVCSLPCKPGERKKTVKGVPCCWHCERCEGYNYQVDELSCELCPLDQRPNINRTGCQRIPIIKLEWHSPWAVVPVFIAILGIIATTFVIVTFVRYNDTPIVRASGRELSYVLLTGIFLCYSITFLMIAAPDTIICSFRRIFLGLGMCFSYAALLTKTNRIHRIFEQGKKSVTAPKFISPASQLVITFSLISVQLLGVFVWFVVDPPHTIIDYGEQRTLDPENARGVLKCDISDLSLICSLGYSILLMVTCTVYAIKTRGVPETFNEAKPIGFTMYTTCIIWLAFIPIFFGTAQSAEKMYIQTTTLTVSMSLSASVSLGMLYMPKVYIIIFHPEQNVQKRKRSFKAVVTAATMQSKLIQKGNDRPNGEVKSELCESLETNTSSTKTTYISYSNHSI
Sequence of Metabotropic glutamate receptor 8 (Rattus norvegicus) (P70579 whole entry): as above
Sequence of Metabotropic glutamate receptor 5 (P31424 whole entry): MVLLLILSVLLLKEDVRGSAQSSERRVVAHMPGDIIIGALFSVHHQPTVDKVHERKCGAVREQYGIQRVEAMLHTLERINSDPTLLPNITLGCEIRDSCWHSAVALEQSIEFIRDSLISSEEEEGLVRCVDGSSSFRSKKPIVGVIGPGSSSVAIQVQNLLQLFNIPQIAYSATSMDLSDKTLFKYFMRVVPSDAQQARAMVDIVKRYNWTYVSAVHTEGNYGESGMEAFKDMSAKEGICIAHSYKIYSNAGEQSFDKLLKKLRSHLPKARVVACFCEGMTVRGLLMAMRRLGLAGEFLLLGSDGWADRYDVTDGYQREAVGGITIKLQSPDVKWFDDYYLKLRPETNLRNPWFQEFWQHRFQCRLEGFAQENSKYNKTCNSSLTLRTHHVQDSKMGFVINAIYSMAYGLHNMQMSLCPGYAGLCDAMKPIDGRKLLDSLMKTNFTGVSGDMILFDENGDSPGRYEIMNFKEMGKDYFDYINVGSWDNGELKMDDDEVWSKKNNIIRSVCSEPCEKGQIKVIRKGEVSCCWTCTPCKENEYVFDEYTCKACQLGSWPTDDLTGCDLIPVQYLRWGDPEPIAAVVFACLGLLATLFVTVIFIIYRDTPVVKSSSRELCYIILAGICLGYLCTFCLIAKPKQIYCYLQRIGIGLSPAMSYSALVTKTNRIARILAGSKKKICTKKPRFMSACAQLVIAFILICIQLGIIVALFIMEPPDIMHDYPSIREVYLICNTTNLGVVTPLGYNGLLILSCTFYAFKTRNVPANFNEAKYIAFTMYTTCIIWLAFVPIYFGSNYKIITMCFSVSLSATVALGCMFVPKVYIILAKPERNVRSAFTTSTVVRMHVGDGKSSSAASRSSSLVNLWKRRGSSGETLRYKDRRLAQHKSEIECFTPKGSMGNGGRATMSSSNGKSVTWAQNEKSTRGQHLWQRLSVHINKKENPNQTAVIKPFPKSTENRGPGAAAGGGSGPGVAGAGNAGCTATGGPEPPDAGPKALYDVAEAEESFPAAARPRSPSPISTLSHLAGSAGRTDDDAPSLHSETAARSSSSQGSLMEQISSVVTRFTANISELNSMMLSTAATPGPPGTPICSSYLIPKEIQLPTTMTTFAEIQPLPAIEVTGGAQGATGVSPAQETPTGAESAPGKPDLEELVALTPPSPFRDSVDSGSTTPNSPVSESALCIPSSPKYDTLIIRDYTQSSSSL
Sequence of Metabotropic glutamate receptor 2 (P31421 whole entry): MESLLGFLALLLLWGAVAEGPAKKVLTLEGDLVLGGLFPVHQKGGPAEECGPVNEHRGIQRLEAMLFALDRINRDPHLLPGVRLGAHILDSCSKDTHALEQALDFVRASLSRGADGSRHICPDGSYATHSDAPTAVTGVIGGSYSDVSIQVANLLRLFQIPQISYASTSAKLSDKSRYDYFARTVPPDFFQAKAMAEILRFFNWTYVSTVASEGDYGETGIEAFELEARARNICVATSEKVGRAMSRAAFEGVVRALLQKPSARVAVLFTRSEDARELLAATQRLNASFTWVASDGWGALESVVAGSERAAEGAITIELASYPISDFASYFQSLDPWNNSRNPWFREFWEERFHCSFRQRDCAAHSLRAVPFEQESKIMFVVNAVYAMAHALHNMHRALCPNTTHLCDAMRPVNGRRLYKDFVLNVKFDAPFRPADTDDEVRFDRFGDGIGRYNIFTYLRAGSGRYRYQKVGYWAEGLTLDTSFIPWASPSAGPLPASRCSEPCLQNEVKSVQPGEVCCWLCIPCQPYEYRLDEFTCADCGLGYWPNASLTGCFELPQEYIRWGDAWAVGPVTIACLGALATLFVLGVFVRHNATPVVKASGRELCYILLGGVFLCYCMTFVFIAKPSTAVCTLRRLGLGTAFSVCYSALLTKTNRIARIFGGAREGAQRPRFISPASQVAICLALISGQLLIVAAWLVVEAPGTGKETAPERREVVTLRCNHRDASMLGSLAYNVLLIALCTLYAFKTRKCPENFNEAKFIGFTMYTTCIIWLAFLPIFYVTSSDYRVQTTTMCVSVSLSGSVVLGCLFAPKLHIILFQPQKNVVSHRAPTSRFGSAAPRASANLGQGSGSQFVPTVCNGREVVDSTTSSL
Sequence of Metabotropic glutamate receptor 6 (P35349 whole entry): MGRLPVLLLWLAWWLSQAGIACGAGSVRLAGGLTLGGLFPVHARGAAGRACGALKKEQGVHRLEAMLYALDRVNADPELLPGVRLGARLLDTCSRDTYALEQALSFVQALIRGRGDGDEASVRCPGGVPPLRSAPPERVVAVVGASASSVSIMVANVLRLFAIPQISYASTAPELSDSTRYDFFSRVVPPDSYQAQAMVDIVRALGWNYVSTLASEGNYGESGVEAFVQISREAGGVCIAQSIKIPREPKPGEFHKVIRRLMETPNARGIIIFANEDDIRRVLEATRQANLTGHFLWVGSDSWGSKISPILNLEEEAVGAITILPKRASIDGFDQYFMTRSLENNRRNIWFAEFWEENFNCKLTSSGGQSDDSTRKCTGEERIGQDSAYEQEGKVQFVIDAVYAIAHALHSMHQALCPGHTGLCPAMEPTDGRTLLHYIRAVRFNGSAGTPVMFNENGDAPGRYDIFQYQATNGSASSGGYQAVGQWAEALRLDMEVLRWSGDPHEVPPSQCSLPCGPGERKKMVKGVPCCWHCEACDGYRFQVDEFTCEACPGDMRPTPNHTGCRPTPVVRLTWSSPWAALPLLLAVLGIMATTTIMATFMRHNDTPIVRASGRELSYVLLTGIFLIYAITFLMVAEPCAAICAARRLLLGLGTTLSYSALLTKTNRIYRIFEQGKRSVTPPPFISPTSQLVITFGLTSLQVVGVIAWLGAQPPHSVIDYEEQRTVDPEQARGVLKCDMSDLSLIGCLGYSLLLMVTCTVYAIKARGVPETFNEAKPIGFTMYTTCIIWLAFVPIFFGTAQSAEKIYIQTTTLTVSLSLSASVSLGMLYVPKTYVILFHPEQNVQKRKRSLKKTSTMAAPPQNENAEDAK
Sequence of Metabotropic glutamate receptor 4 (P31423 whole entry): as the sequence (P31423 whole entry) above

For `N[C@@]1(C(=O)O)C[C@H](C(=O)O)[C@H](C(=O)O)C1`, the EC50 (commonly the concentration giving half of the maximal effect) is 10.1 µM in test [1]; more than 1000 µM in test [2]; 7.2 µM in [3]; more than 1000 µM in test [4]; 18.4 µM in test [5]; 1200 µM in test [6].
With `N[C@@]1(C(=O)O)C[C@@H](C(=O)O)N(C(=O)/C=C/C(=O)O)C1`, the EC50 in [7] is more than 5000 µM; in test [1], 56.2 µM; in test [2] it was more than 5000 µM; in test [3], 48.3 µM; in test [4], more than 5000 µM; in [5], 378 µM. For the same molecule, the values for the Activity entry in test [8], in [10] and in test [11] were “Agonist”, “Partial agonist” and “Agonist”, respectively. For the same molecule, the Emax (usually the maximal effect, on the per cent scale that the assay sets) in test [9] was 75%; in test [12], 36%.

These data come from ChEMBL document CHEMBL1137262, “Design and synthesis of APTCs (aminopyrrolidinetricarboxylic acids): identification of a new group III metabotropic glutamate receptor selective agonist” (Bioorg Med Chem Lett, 2006).
